Measurements as given in PMC7475184 (Heliyon, 2020).
≈ marks a conversion by molar mass, not a printed value.

What was measured:
[1] = system: Methicillin-Resistant Staphylococcus aureus (14–2095); experiment: Antibacterial activity, microdilution method; assay type: cell-based; conditions: for MIC, MRSA: MDR clinical isolate, microdilution; for MIC: Staphylococcus aureus, MRSA, read-out: MIC, MRSA
In short: (§1)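 Drug-resistant clinical isolates from a university hospital, tested by broth microdilution in Mueller Hinton medium. Test compounds at 200, 100, 50, 25, 12.5, 6.25 and 3.12 μg/mL. Levofloxacin positive control at the same concentrations; DMSO (6%–0.09%, v/v) negative control. MIC taken as the lowest concentration inhibiting bacterial growth. Three repeat experiments.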

[2] = system: Linezolid-resistant Staphylococcus epidermidis (14–583); experiment: Antibacterial activity, microdilution method; assay type: cell-based; conditions: for MIC, LRSE: MDR clinical isolate, microdilution; for MIC: Staphylococcus epidermidis, read-out: MIC, LRSE
In short: as §1

[3] = system: carbapenems-resistant Klebsiella pneumoniae NDM-1+ (14–3335); experiment: Antibacterial activity, microdilution method; assay type: cell-based; conditions: for MIC, KPNDM-1+: MDR clinical isolate, microdilution; for MIC: Klebsiella pneumoniae, read-out: MIC, KPNDM-1+
In short: as §1

[4] = system: carbapenems-resistant Klebsiella pneumoniae (OXA-48 positive); experiment: Antibacterial activity, microdilution method; assay type: cell-based; conditions: for MIC, KPRO: MDR clinical isolate, microdilution; for MIC: Klebsiella pneumoniae, read-out: MIC, KPRO
In short: as §1

[5] = system: Vancomycin-resistant Enterococcus faecium (10–984); experiment: Antibacterial activity, microdilution method; assay type: cell-based; conditions: for MIC, VREF: MDR clinical isolate, microdilution; for MIC: Enterococcus faecium, read-out: MIC, VREF
In short: as §1

[6] = system: Klebsiella pneumoniae producer of ESBL (14–2081); experiment: Antibacterial activity, microdilution method; assay type: cell-based; conditions: for MIC, KPPB: MDR clinical isolate, microdilution; for MIC: Klebsiella pneumoniae, read-out: MIC, KPPB
In short: as §1

[7] = system: P. aeruginosa resistant to carbapenems (13–1391); experiment: Antibacterial activity, microdilution method; assay type: cell-based, Pseudomonas aeruginosa; conditions: for MIC, PARC: MDR clinical isolate, microdilution; for MIC: Pseudomonas aeruginosa, read-out: MIC, PARC
In short: as §1

[8] = system: Carbapenems-resistant Acinetobacter baumannii (12–666); experiment: Antibacterial activity, microdilution method; assay type: cell-based; conditions: for MIC, CRAB: MDR clinical isolate, microdilution; for MIC: Acinetobacter baumannii, read-out: MIC, CRAB
In short: as §1

[9] = system: Escherichia coli producing extended-spectrum beta-lactamase (14–2081); experiment: Antibacterial activity, microdilution method; assay type: cell-based; conditions: for MIC, ECPB: MDR clinical isolate, microdilution; for MIC: Escherichia coli, read-out: MIC, ECPB
In short: as §1

[10] = system: immortalized human hepatocytes (IHH); assay type: cell-based; conditions: for IC50, IHH: non-cancerous control cells IHH; for IC50: Homo sapiens, Hepatocyte, read-out: IC50, IHH
In short: (§2)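 Cells grown in DMEM with 10% fetal bovine serum and 2 mM glutamine at 37 °C under 5% CO2. Test compounds at 100, 10, 1, 0.1 and 0.01 μg/mL for a dose-response curve. Viability read with a Cell Titer 96 aqueous kit by absorbance at 450 nm. Paclitaxel reference. Triplicates in three independent experiments; IC50 by regression analysis.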

[11] = system: Hep3B (hepatocellular) cells; experiment: Cytotoxic activity, Cell Titer 96 proliferation kit; assay type: cell-based, human; conditions: for IC50, Hep3B: Hep3B cells; for IC50: Homo sapiens, Hep3B, read-out: IC50, Hep3B
In short: as §2

[12] = system: A549 (lung) cells; experiment: as above; assay type: cell-based, human; conditions: for IC50, A549: A549 cells; for IC50: Homo sapiens, A549, read-out: IC50, A549
In short: as §2

[13] = system: HeLa (cervical) cells; experiment: as above; assay type: cell-based, human; conditions: for IC50, Hela: HeLa cells; for IC50: Homo sapiens, HeLa, read-out: IC50, Hela
In short: as §2

[14] = system: HepG2 (hepatocellular) cells; experiment: as above; assay type: cell-based, human; conditions: for IC50, HepG2: HepG2 cells; for IC50: Homo sapiens, HepG2, read-out: IC50, HepG2
In short: as §2

[15] = system: PC3 (prostate) cells; experiment: Cytotoxic activity, Cell Titer 96 proliferation kit; assay type: cell-based, human; conditions: for IC50, PC3: PC3 cells; for IC50: Homo sapiens, PC-3, read-out: IC50, PC3
In short: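 PC3 cells kept in RPMI-1640 at 37 °C under 5% CO2. Dose-response over 100, 10, 1, 0.1 and 0.01 μg/mL test compound. Viability measured with a Cell Titer 96 aqueous kit by absorbance at 450 nm. Paclitaxel reference. Triplicates in three independent experiments; IC50 derived by regression analysis.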

[16] = system: MCF7 (breast) cells; experiment: Cytotoxic activity, Cell Titer 96 proliferation kit; assay type: cell-based, human
In short: as §2

[17] = system: hepatocellular carcinoma lines; experiment: Selectivity Index on hepatocellular carcinoma lines versus IHH; assay type: cell-based, human; conditions: HepG2 and Hep3B versus IHH
[18] = system: P. aeruginosa; conditions: Vernonia auriculifera screening; ref Kiplimo et al., 2011; cited from earlier work

CCCCCCCCCCCCCCCCCCCCCCCC(=O)OCC(COC(C)=O)OC(C)=O (stereo not drawn) [2Ac, 3-(tetracosanoyloxy) propane-1,2-diyl diacetate]
MIC, MRSA [1]: >200 µg/mL | MIC, LRSE [2]: 200 µg/mL | MIC, KPNDM-1+ [3]: 200 µg/mL | MIC, KPRO [4]: >200 µg/mL | MIC, VREF [5]: 200 µg/mL | MIC, KPPB [6]: >200 µg/mL | MIC, PARC [7]: 200 µg/mL | MIC, CRAB [8]: 100 µg/mL | MIC, ECPB [9]: >200 µg/mL

CC[C@H](CC[C@@H](C)[C@H]1CC[C@H]2[C@@H]3CC=C4C[C@@H](O[C@@H]5O[C@H](COC(C)=O)[C@@H](OC(C)=O)[C@H](OC(C)=O)[C@H]5OC(C)=O)CC[C@]4(C)[C@H]3CC[C@]12C)C(C)C [3Ac, β-sitosteryl β-D-tetraacetyl glucopyranoside]
MIC, MRSA [1]: >200 µg/mL | MIC, LRSE [2]: >200 µg/mL | IC50, IHH [10]: 78 ± 7 µg/mL (≈ 105 µM) | MIC, KPNDM-1+ [3]: >200 µg/mL | MIC, KPRO [4]: 200 µg/mL (≈ 268 µM) | IC50, Hep3B [11]: 49 ± 4 µg/mL (≈ 65.8 µM) | IC50, A549 [12]: 87 ± 8 µg/mL (≈ 117 µM) | MIC, VREF [5]: 200 µg/mL (≈ 268 µM) | MIC, KPPB [6]: >200 µg/mL | MIC, PARC [7]: 200 µg/mL (≈ 268 µM) | MIC, CRAB [8]: 200 µg/mL (≈ 268 µM) | IC50, Hela [13]: 63 ± 7 µg/mL (≈ 84.6 µM) | MIC, ECPB [9]: >200 µg/mL | IC50, HepG2 [14]: 50 ± 3 µg/mL (≈ 67.1 µM) | IC50, PC3 [15]: 43 ± 4 µg/mL (≈ 57.7 µM)

CC(=O)OC[C@H]1O[C@@H](O[C@H]2CC[C@]3(C)[C@H]4CC=C5[C@@H]6[C@@H](C)[C@H](C)CC[C@]6(C)CC[C@@]5(C)[C@]4(C)CC[C@H]3C2(C)C)[C@H](OC(C)=O)[C@@H](OC(C)=O)[C@@H]1OC(C)=O [4Ac, α-amyrin tetraacetyl 3-O-β-D-glucopyranoside]
IC50, MCF7 [16]: >100 µg/mL | IC50, IHH [10]: >100 µg/mL | IC50, Hep3B [11]: >100 µg/mL | IC50, A549 [12]: >100 µg/mL | IC50, Hela [13]: >100 µg/mL | IC50, HepG2 [14]: >100 µg/mL | IC50, PC3 [15]: >100 µg/mL

CC(=O)O[C@H]1C(=O)[C@@]2(C)[C@H]([C@H](OC(=O)c3ccccc3)[C@]3(O)C[C@H](OC(=O)[C@H](O)[C@@H](NC(=O)c4ccccc4)c4ccccc4)C(C)=C1C3(C)C)[C@]1(OC(C)=O)CO[C@@H]1C[C@@H]2O [Paclitaxel, reference compound]
IC50 [10]: 0.0794 µg/mL (≈ 0.093 µM) | IC50 [11]: 0.033 µg/mL (≈ 0.0386 µM) | IC50 [12]: 0.00512 µg/mL (≈ 0.006 µM) | IC50 [13]: 0.00478 µg/mL (≈ 0.0056 µM) | IC50 [14]: 0.064 µg/mL (≈ 0.0749 µM) | IC50 [15]: 0.0102 µg/mL (≈ 0.0119 µM)

CCCCCCCCCCCCCCCCCCCCCCCC(=O)OCC(O)CO (stereo not drawn) [compound 2, 2,3-dihydroxypropyl tetracosanoate]
MIC [1]: > 200 µg/mL | MIC [2]: 200 µg/mL (≈ 452 µM) | IC50 [10]: 100 µg/mL (≈ 226 µM) | MIC [3]: 200 µg/mL (≈ 452 µM) | MIC [4]: 200 µg/mL (≈ 452 µM) | IC50 [11]: 73 ± 7 µg/mL (≈ 165 µM) | IC50 [12]: > 100 µg/mL | MIC [5]: 200 µg/mL (≈ 452 µM) | MIC [6]: > 200 µg/mL | MIC [7]: 200 µg/mL (≈ 452 µM) | MIC [8]: 200 µg/mL (≈ 452 µM) | Selectivity Index (SI) on hepatocellular carcinoma lines [17]: greater than 1 | IC50 [13]: 82 ± 8 µg/mL (≈ 185 µM) | MIC [9]: > 200 µg/mL | IC50 [14]: 75 ± 6 µg/mL (≈ 169 µM) | IC50 [15]: 75 ± 5 µg/mL (≈ 169 µM)

C[C@H]1COc2c(N3CCN(C)CC3)c(F)cc3c(=O)c(C(=O)O)cn1c23 [levofloxacin, reference compound]
MIC [1]: 12.5 µg/mL (≈ 34.6 µM) | MIC [2]: 6.25 µg/mL (≈ 17.3 µM) | MIC [3]: > 50 µg/mL | MIC [4]: > 50 µg/mL | MIC [5]: 12.5 µg/mL (≈ 34.6 µM) | MIC [6]: > 50 µg/mL | MIC [7]: 12.5 µg/mL (≈ 34.6 µM) | MIC [8]: 12.5 µg/mL (≈ 34.6 µM) | MIC [9]: 12.5 µg/mL (≈ 34.6 µM)

C[C@H]1[C@H](C)CC[C@]2(C)CC[C@]3(C)C(=CC[C@@H]4[C@@]5(C)CC[C@H](O)C(C)(C)[C@@H]5CC[C@]43C)[C@H]12 [α-amyrin]
MIC, P. aeruginosa [18]: 1000 µg/mL (≈ 2340 µM)
